Assay results from PMC3859345 (Science translational medicine, 2013).
Entries after “also recorded” stand apart in the source; their conditions may differ. Where no end group is shown, it is not given here. The star is where a group is joined. FITC = O=C1OC2(c3ccc(O)cc3Oc3cc(O)ccc32)c2ccc(NC(=S)*)cc21; Ahx = NCCCCCC(=O)O

What was measured:
[1] = Fluorescence emission spectra; assay type: physicochemical; details: 100 μM in PBS, 471 nm excitation
[2] = test system: adenocarcinoma cells; test: Flow cytometry, adenocarcinoma cells; assay type: binding, human; details: for mean intensity of controls lower than that for ASY*-FITC: flow cytometry, relative to ASY*-FITC
Outline: (§1)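 Adenocarcinoma and non-neoplastic Q-hTERT cells, grown as adherent monolayers at 37°C, 5% CO2, incubated with FITC-labelled peptide, with FITC-labelled control peptides (including a scrambled sequence), or left unstained. Mean fluorescence intensity measured by flow cytometry.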

[3] = test system: Q-hTERT cells; test: Flow cytometry, Q-hTERT cells; assay type: binding, human
Outline: as §1

[4] = test system: H460, FLO1, OE33, and OE19 adenocarcinoma cells; test: Confocal fluorescence microscopy, control peptides; assay type: binding, human; details: compared with ASY*-FITC
[5] = test system: OE33 adenocarcinoma cells; test: Confocal fluorescence microscopy, OE33; assay type: binding, human
Outline: (§2)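 Adherent OE19 and OE33 esophageal carcinoma monolayers maintained at 37°C, 5% CO2 in RPMI-1640 with 10% FBS, penicillin/streptomycin and 5 μg/ml plasmocin. FITC-labelled peptide binding to the plasma membrane examined by confocal fluorescence microscopy.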

[6] = test system: H460 cells; test: Binding kinetics; parameters: species or system human; details: ASY*-FITC to H460 cells; least squares fit
Outline: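 H460 lung adenocarcinoma cells grown as adherent monolayers in DMEM with 10% FBS and 100 U/ml penicillin/streptomycin at 37°C, 5% CO2. Association time constant k determined for FITC-labelled peptide binding to these cells.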

[7] = test system: FLO1 adenocarcinoma cells; test: Confocal fluorescence microscopy, FLO1; assay type: binding, human
Outline: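 FLO1 esophageal adenocarcinoma cells cultured as adherent monolayers in DMEM with 10% FBS, penicillin/streptomycin and 5 μg/ml plasmocin at 37°C, 5% CO2. Plasma-membrane binding of FITC-labelled peptide assessed by confocal fluorescence microscopy.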

[8] = test system: H460 adenocarcinoma cells; test: Confocal fluorescence microscopy, H460; assay type: binding, human
Outline: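 Adherent H460 cultures (DMEM, 10% FBS, P/S, 37°C, 5% CO2) were incubated with FITC-labeled test peptide and examined by confocal fluorescence microscopy for plasma-membrane labeling. Non-neoplastic Q-hTERT Barrett's cells, grown in keratinocyte serum-free medium with 50 μg/ml bovine pituitary extract and 0.005 μg/ml EGF, were the control line.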

[9] = test system: Barrett's neoplasia (HGD/EAC); test: Confocal endomicroscopy in vivo after topical peptide administration; parameters: species or system human
[10] = test system: human esophageal mucosa (squamous, BE, HGD, EAC); test: Ex vivo fluorescence stereomicroscopy of resected esophageal specimens; assay type: binding; details: 1 mm^2 regions, 12 EMR specimens
[11] = test system: H460 cells; test: Binding affinity; parameters: species or system human; details: read-out: apparent dissociation constant (kd); ASY*-FITC to H460 cells; averages from 3 independent experiments; least squares fit
Outline: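 Human H460 lung adenocarcinoma cells were grown as adherent monolayers in DMEM with 10% FBS and 100 U/ml penicillin/streptomycin at 37°C, 5% CO2. They were incubated with FITC-labeled test peptide, and the apparent dissociation constant was derived from cell-bound fluorescence. Values are averages of 3 independent experiments.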

[12] = Stability testing of lyophilized powder; assay type: physicochemical; details: −20°C
Outline: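 GMP-synthesized FITC-peptide aliquoted into amber vials crimp-sealed with septa and stored at −20°C. Monitored by appearance (colour), HPLC and mass spectrometry over 3 years.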

[13] = test system: human subjects; details: in vivo
[14] = test system: human subjects; test: Peptide safety in humans
[15] = test system: OE19 adenocarcinoma cells; test: Confocal fluorescence microscopy, OE19; assay type: binding, human
Outline: as §2

[16] = test system: Q-hTERT cells; test: Confocal fluorescence microscopy, Q-hTERT; assay type: binding, human; details: Q-hTERT BE cells
Outline: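 Non-neoplastic Q-hTERT Barrett's cells kept in keratinocyte serum-free medium with 50 μg/ml bovine pituitary extract, 0.005 μg/ml recombinant human EGF and penicillin/streptomycin, as adherent monolayers at 37°C, 5% CO2. Binding of FITC-labelled peptide checked by confocal fluorescence microscopy.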

[17] = test system: human H460 adenocarcinoma cells; test: Phage display biopanning, phage count / pfu binding to H460 cells; details: pfu counts
[18] = test system: H460 cells; test: Competitive binding with ASY*-FITC on H460 cells; parameters: species or system human; details: unlabeled competitor 100 to 1000 μM (GGG* control at concentrations up to 1000 μM, P>0.05, unpaired t-test)
[19] = test system: ovarian cancer; details: topical administration, mouse model of ovarian cancer; cited from earlier work

## O=C1OC2(c3ccc(O)cc3Oc3cc(O)ccc32)c2ccc(N=C=S)cc21 [FITC, reference compound]
[1]
  peak emission: 519 nm

## AADYYSN-GGGSK-FITC
[2]
  mean intensity of controls lower than that for ASY*-FITC: < 3 fold
[3]
  difference between ASY*-FITC and control peptides on binding to Q-hTERT cells: No difference
[4]
  fluorescence signal of control peptides: Significantly less signal

## ASYNYDA [ASY*-FITC]
[5]
  binding to plasma membrane (confocal), OE33: binding of ASY*-FITC to the plasma membrane; also recorded: specific binding
[6]
  apparent association rate constant (k): 0.2 min⁻¹
[7]
  binding to plasma membrane (confocal), FLO1: binding of ASY*-FITC to the plasma membrane; also recorded: specific binding
[8]
  binding to plasma membrane (confocal), H460: binding of ASY*-FITC to the plasma membrane
[9]; 25 human subjects, topical 5 ml of 100 μM, 5 min incubation
  greater fluorescence intensity for HGD/EAC (neoplasia) than for BE and squamous: 3.8 fold
[9]; HGD and EAC crypts, confocal endomicroscopy
  in vivo binding, HGD and EAC: specific peptide binding to neoplastic crypts
[9]; T/B ratio threshold 4.2, 95% CI: 85%–100%, 25 human subjects
  specificity for HGD/EAC: 97%
[9]; normal squamous epithelium, confocal endomicroscopy
  in vivo binding, squamous epithelium: no peptide binding
[9]; topical administration
  onset of binding: ~ 5 minutes
[2]; compared with control peptides
  binding on flow cytometry (in words): stronger binding to the adenocarcinoma cells
[3]
  difference between ASY*-FITC and control peptides on binding to Q-hTERT cells: No difference
[10]
  mean fluorescence intensities for HGD and EAC versus non-dysplastic BE and squamous: significantly greater than non-dysplastic BE and squamous
[11]
  Kd: 32 nM
[12]; 36 months, initial 97%
  purity on HPLC at end of stability testing: 95%
[12]; over 36 months (97% to 95%)
  change in purity on HPLC: ~ 2%
[13]
  mean post/pre-EMR WBC ratio at 24 hours: 1.7±0.4
  post/pre-EMR WBC ratio without peptide compared with peptide and EMR: not significantly different
[14]; 14 out of 21 patients with leukocytosis resolved, SD, P<0.01, Mann Whitney test
  mean WBC count ratio by day 5: 1.1±0.2
[14]; 21 patients with EMR, baseline 7.0×10^3, P<0.01, unpaired t-test, transient
  mean white blood cell (WBC) count at 24 hours: 11.1×10^3
[14]; BE patients, topical
  safety of topical application (in words): safe and effective
[14]; after EMR with peptide, remaining 7 patients after day 5
  patients with leukocytosis resolved by day 5: 14 out of 21
[14]; all 25 patients, baseline and post-procedure
  urinalyses: within normal limits
[14]; all adverse events, clinical study
  relation of adverse events to the peptide: unlikely to have been related to the peptide
[14]; animal and patient studies
  toxicity attributed to the peptide: No toxicity was attributed to the peptide
[15]
  binding to plasma membrane (confocal), OE19: binding of ASY*-FITC to the plasma membrane; also recorded: specific binding
[1]
  peak emission: 519 nm
[16]
  binding to Q-hTERT cells: did not bind to Q-hTERT cells

## ASYNYDA [ASYNYDA phage]
[17]; H460 vs Q-hTERT BE cells
  greater binding for H460 than for Q-hTERT cells: 5.3 fold
[17]; vs WT-phage (no peptides expressed)
  greater binding for H460 cells in comparison to wild-type (WT)-phage: > 10 fold

## GGGAGGGAGGGK
[18]
  inhibition of ASY*-FITC binding (fluorescence intensity): No significant reduction in fluorescence intensity

## GGGAGGGAGGGK-FITC
[2]
  mean intensity of controls lower than that for ASY*-FITC: < 3 fold
[3]
  difference between ASY*-FITC and control peptides on binding to Q-hTERT cells: No difference
[4]
  fluorescence signal of control peptides: Significantly less signal

## MNDPIPQ-GGGSK-FITC
[2]
  mean intensity of controls lower than that for ASY*-FITC: < 3 fold
[3]
  difference between ASY*-FITC and control peptides on binding to Q-hTERT cells: No difference
[4]
  fluorescence signal of control peptides: Significantly less signal

## {FITC-Ahx}-ASYNYDA
[2]
  mean intensity of controls lower than that for ASY*-FITC: < 3 fold
[3]
  difference between ASY*-FITC and control peptides on binding to Q-hTERT cells: No difference
[4]
  fluorescence signal of control peptides: Significantly less signal

## γ-glutamyl hydroxymethyl rhodamine green
[19]
  time to fluorescence activation: ~ 1 minute
